Only some compounds are listed: those with a hit (about 6.8% of all), similar ones and a draw of the others.
PHOSPHO1 inh: inhibitors of human PHOSPHO1 phosphatase | Q8TCT1 | recombinant PHOSPHO1, absorbance phosphatase assay | inhibition, % at 13.3 µM | 290,000 tested, 1.1% active; in the data active = inhibition above about 60%
Target sequence (Q8TCT1 whole entry, looked up): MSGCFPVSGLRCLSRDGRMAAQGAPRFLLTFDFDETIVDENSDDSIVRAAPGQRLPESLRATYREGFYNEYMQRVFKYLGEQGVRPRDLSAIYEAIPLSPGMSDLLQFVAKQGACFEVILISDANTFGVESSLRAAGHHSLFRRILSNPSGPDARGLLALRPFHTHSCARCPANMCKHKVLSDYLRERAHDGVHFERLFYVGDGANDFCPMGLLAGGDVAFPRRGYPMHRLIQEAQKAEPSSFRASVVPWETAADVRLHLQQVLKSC
HSF1 activator: increases HSF-1 driven luciferase reporter signal | NIH3T3-HGL HSF-1 luciferase reporter, MG132, 8 h; 100% = twice DMSO control signal | activation, % at 9 µM | 300,000 tested, 1.7% active;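 active = mean replicate activation of at least 50% with a set share of replicates each reaching 50%; inconclusive = only one of those two conditions met; inactive = mean below 50% and too few replicates reaching it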;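 note: 0% = median of the neutral control wells and 100% = twice that signal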
core dimer inh: blocks dimerization of HCV core protein; TR-FRET GST/Flag-core106 dimerization, 1536-well; inhibition, % at 5 µM; 300,000 tested, 0.33% active; AID 1899;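 active = inhibition above the mean of all tested compounds plus 3 SD, set per screening campaign, cut at about 45% in these data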
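test system = GST/Flag-tagged HCV core106 proteins | probe or stimulus = Eu donor and XL665 acceptor anti-tag antibodies | times = compound-protein-antibody incubation 4 h at 22.5 °C | signal = TR-FRET, excitation 340 nm, emission 617 and 671 nm | measure = percent inhibition of core106 dimerization signal | controls = wells lacking GST-core106 and wells with excess unlabelled core106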
HSF1 inhib: HSF1 inhibition; 300,000 tested, 0.77% active; activity change, negative = inhibition, % at 7.5 µM (by protocol); NIH3T3-HGL HSE-luciferase, MG132-induced, luminescence 8 h; stronger effect = lower value;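 active = more than half of replicate wells show activity change below -50%, luminescence cut by over half; inconclusive = some wells, but at most half, below -50%; inactive = no replicate well below -50%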;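 note: luciferase reports HSF-1 transcriptional activity via heat shock element; 0% = median of DMSO wells and -100% = zero luminescence signal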
AI-2 QS modul: Vibrio harveyi AI-2 quorum sensing modulation; 300,000 tested, 0.4% active; AID 2094; activity change, % at 7.5 µM; Vibrio harveyi JMH597 AI-2 luminescence/OD600 ratio, 9 h; stronger effect = lower value; strain lacks LuxN and CqsS sensors; 0 = neutral-control median; in the data active = activity change below about -75%, passing the limit was not always enough; inconclusive = no clear call, values can overlap the other calls;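 note: luminescence divided by OD600 gain over 9 h not by final OD600 alone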
ALR H2O2 inh: human ALR oxidase inhibition via reduced H2O2; AID 485317; 290,000 tested, 3.8% active; inhibition, % (test concentration not listed); P55789; purified ALR, DTT oxidation, H2O2 HRP-luminol luminescence;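 active = mean replicate inhibition above about 79%, with every replicate also reaching it, limit read from the data; inconclusive = only one of the two criteria met; inactive = mean below limit and not every replicate reaching it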
Target sequence (P55789 whole entry, looked up): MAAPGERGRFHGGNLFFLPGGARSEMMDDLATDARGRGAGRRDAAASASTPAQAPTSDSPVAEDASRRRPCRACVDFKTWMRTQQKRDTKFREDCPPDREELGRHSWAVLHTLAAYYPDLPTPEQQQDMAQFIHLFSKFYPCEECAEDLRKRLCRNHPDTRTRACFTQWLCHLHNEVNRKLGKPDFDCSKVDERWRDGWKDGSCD
Active calls of the source: *; ? = inconclusive; . = no result shown.

SMILES | PHOSPHO1 inh | HSF1 activator | core dimer inh | HSF1 inhib | AI-2 QS modul | ALR H2O2 inh
Cc1cc(C)c2nc(C(F)(F)F)c(C#N)c(N)c2c1 | 5 | -68 | 5 | -62* | 21 | -3
Cc1ccc(CC(=O)O/N=C(\N)c2cccc([N+](=O)[O-])c2)cc1 | -7 | . | -5 | . | -30 | -3
COc1ccc(Oc2ccc(/C=C/C(=O)c3cccc(OC)c3)cc2[N+](=O)[O-])cc1 | 7 | 18 | 1 | -3 | 3 | -1
CCC(C)(C)NC(=O)c1cc(C(=O)OC)cc([N+](=O)[O-])c1 | 17 | -10 | -1 | -9 | 16 | 0
Cc1nc(Sc2nnnn2C)c2c3c(sc2n1)CCC3 | -7 | . | -3 | . | . | 94*
Cc1nnc2sc(SCc3ccccc3)nn2c1=O | -26 | 44 | 2 | 25 | 37 | 20
Cc1ccc(-n2nnnc2SCC(=O)Nc2ccc3c(c2)OCCO3)cc1C | -1 | . | 13 | . | 19 | -6
Cc1cc(=O)[nH]c(-n2ncc(C#N)c2N)n1 | -4 | 69* | -1 | 27 | 11 | -3
Nc1cc(OC(=O)c2ccco2)nn1S(=O)(=O)c1ccc(F)cc1 | 21 | 8 | -4 | 2 | 22 | 98*
COc1ccc(N(CC(=O)N2CCc3ccccc32)S(=O)(=O)c2c(C)noc2C)cc1 | 13 | 77* | 0 | 34 | 31 | -19
N#Cc1c(NC(=S)NC(=O)c2ccccc2)sc2c1CCC2 | -20 | 38 | 3 | 12 | 11 | 5
O=C1N=C(N2CCCCC2)SC1=C1CCCCC1 | 19 | 34 | 3 | 10 | 14 | -12
O=C(CC(c1ccccc1)c1ccco1)N1CCCCC1 (configuration not stated) | 60* | -7 | -1 | -16 | 10 | .
Cc1ccc(S(=O)(=O)NNC(=O)NC23CC4CC(CC(C4)C2)C3)cc1 | 2 | 4 | 0 | -2 | 36 | 94*
CCOc1ccc(OCCOC(=O)C2CCN(S(=O)(=O)c3ccc(C)c(C)c3)CC2)cc1 | . | 0 | 3 | 0 | 25 | -1
CCC(=O)N1CCc2cc(S(=O)(=O)CCC(=O)Nc3ccc(C)cn3)ccc21 | 25 | -7 | 6 | -11 | 12 | 99*
O=C(CNS(=O)(=O)c1ccc(Br)s1)NCc1ccccc1 | 20 | 69* | -2 | 29 | -18 | -1
C=CCSc1nnc2c(n1)OC(c1cccnc1)N(C(C)=O)c1ccccc1-2 (configuration not stated) | 16 | 1 | -2 | -1 | 12 | -16
Cn1c(-c2ccc(-c3ccccc3)cc2)c[nH]c1=S | 95* | 14 | 15 | 6 | 17 | 50
COC(=O)C1=C(C)NC(C)=C(C(=O)OC)C1c1ccc(NC(C)=O)cc1 | -2 | 4 | -3 | 5 | 20 | -6
COc1ccccc1C(=O)C1CCCN(C(=O)c2cccc(Cn3cccn3)c2)C1 (configuration not stated) | 18 | 32 | 2 | 0 | 32 | 3
O=C1/C(=C/c2ccccc2Cl)SC(=S)N1CCC(=O)N1CCCCC1CCO (configuration not stated) | 27 | 68* | 5 | 39 | 14 | -12
Cc1ccc(NC(=O)NCCCc2ccccc2)cc1 | 17 | 19 | 4 | 6 | -5 | 0
O=C(CCCc1ccccc1)Nc1cccc([N+](=O)[O-])c1 | 5 | 16 | 5 | 4 | 20 | .
COC(=O)c1ccc(CSc2nnc(CNC(=O)c3ccccc3F)o2)o1 | 12 | 11 | 1 | 0 | -1 | 97*
SMILES | PHOSPHO1 inh | HSF1 activator | core dimer inh | HSF1 inhib | AI-2 QS modul | ALR H2O2 inh
COc1ccc(N2CC(C(=O)Nc3nnc(C4CCCCC4)s3)CC2=O)cc1 (configuration not stated) | 13 | -70 | 18 | -62* | 18 | .
COc1ccc(Cl)cc1-c1nc(SCC(=O)N(C)C2CCS(=O)(=O)C2)n[nH]1 (configuration not stated) | . | . | . | . | . | 3
Cc1ccc(S(=O)(=O)NCC(C)n2cncn2)cc1C (configuration not stated) | 6 | 18 | 2 | -10 | 7 | -2
COc1cc(/C=N/NC(=S)Nc2cccc(C(=O)O)c2)ccc1O | 6 | -50 | -14 | ? | 13 | 99*
Cc1ccc(NC(=O)NC2CCCCC2)cc1Cl | 24 | . | -4 | . | . | -2
Cc1ccc(C)c(NC(=O)c2ccccn2)c1 | 14 | 24 | -3 | 10 | 17 | 2
CC(=O)Nc1ccc(S(=O)(=O)N(C)CC(=O)OC(C)C(=O)N(C)Cc2ccccc2)cc1 (configuration not stated) | 53 | -4 | 4 | -2 | 18 | -2
O=C(NC1CCCC1)c1ccc(COCC(F)(F)C(F)F)o1 | -3 | -6 | -2 | -3 | 25 | 98*
Nc1ccc(N=Nc2ccc(N)cc2)cc1 | 24 | 1 | -18 | 0 | 5 | 98*
COc1ccc(C(=O)Nc2oc(-c3ccccc3)c(-c3ccccc3)c2C#N)cc1 | 20 | 1 | 47* | 8 | -2 | 9
CNC(=O)NC(=O)CSc1cccc(C(F)(F)F)c1 | -11 | 28 | 2 | 5 | 5 | -1
Nc1ccc(C(=O)c2cccs2)cc1 | 6 | 42 | -7 | 9 | 22 | .
COc1ccc(OC)c(N(CC(=O)NN=C2CCN(C)CC2)S(=O)(=O)c2ccccc2)c1 | 51 | -4 | 4 | 1 | 19 | 20
COc1ccc(-c2nnc3sc(-c4ccco4)nn23)cc1OC | -23 | 8 | -1 | -3 | 17 | 99*
COc1ccc(S(=O)(=O)N2CCC(C(=O)N(C)Cc3ccc(C)o3)CC2)cc1OC | . | . | . | . | . | 3
O=C(COc1ccc(Nc2ccccc2)cc1)Nc1ccncc1 | . | -5 | -9 | -3 | 3 | 90*
Cc1ccc(NC(=O)CCC(=O)N/N=C/c2cccs2)cc1 | -1 | 5 | -5 | 1 | 7 | -3
CN1CCN(/N=C/c2nc(-c3cccc([N+](=O)[O-])c3)n3ccccc23)CC1 | -21 | 8 | -17 | -9 | 14 | 99*
O=S(=O)(Nc1cccnc1)c1ccc(Br)c2ccccc12 | 44 | -2 | 20 | 5 | 2 | -15
Cc1ccc(-n2c(N)c(-c3nc4ccccc4n3C)sc2=S)cc1 | 69* | -12 | -2 | -1 | -3 | 10
CC1(C2CC2)NC(=O)N(CC(=O)Nc2ccccc2-c2ccccc2)C1=O (configuration not stated) | -5 | 2 | -14 | 1 | 11 | -3
COCCN1CC(=O)N2C(c3cccc(OC)c3)c3[nH]c4ccccc4c3C[C@H]2C1=O (some centres not stated) | . | 18 | -4 | 3 | 10 | 99*

Assay outcomes: PubChem, several laboratories
